These results are taken from ChEMBL document CHEMBL1287747, “Highly active antimycobacterial derivatives of benzoxazine” (2010).

What all share (format): functional
Assay [1] deals with Mycobacterium kansasii. Kind of assay: Antimycobacterial activity against Mycobacterium kansasii CNCTC My 235/80 after 14 days by microdilution method. Conditions: CNCTC My 235/80, 336 h. In outline: (§1)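 Strains from the Czech National Collection of Type Cultures, tested by dilution micromethod in Šula semisynthetic medium. Incubated at 37 °C and read at 14 and 21 days. MIC is the lowest concentration inhibiting growth.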

Assay [2] relates to Mycobacterium kansasii. Kind of assay: Antimycobacterial activity against Mycobacterium kansasii 6509/96 after 21 days by microdilution method. Conditions: 6509/96, 504 h. In outline:
(§2)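 Clinical isolate that, unlike the standard strain, is not isoniazid-resistant. Tested by dilution micromethod in Šula semisynthetic medium, with compounds added in DMSO at final 1000 down to 0.25 µmol/L in twofold steps. Löwenstein-Jensen plate used as inoculum sterility and growth control. Incubated at 37 °C and read at 14 and 21 days. MIC is the lowest concentration inhibiting growth.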

In assay [3] the test system is Mycobacterium avium. Kind of assay: Antimycobacterial activity against Mycobacterium avium CNCTC My 330/88 after 21 days by microdilution method. The settings on record: CNCTC My 330/88, 504 h. In outline: as §1
Background: Broth dilution looks for growth in wells or tubes with falling amounts of substance.

The test system of assay [4] is Mycobacterium tuberculosis. Kind of assay: Antimycobacterial activity against Mycobacterium tuberculosis CNCTC My 331/88 after 21 days by microdilution method. The settings on record: CNCTC My 331/88, 504 h. In outline: as §1
In assay [5] the test system is Mycobacterium avium. Nature of the assay: Antimycobacterial activity against Mycobacterium avium CNCTC My 330/88 after 14 days by microdilution method. The settings on record: CNCTC My 330/88, 336 h. In outline: as §1
Assay [6] has as its system Mycobacterium kansasii. Nature of the assay: Antimycobacterial activity against Mycobacterium kansasii CNCTC My 235/80 after 21 days by microdilution method. The settings on record: CNCTC My 235/80, 504 h. In outline:
as §1

The subject of assay [7] is Mycobacterium kansasii. Kind of assay: Antimycobacterial activity against Mycobacterium kansasii 6509/96 after 14 days by microdilution method. Conditions: 6509/96, 336 h. In outline: as §2
Assay [8] deals with Mycobacterium tuberculosis. Nature of the assay: Antimycobacterial activity against Mycobacterium tuberculosis CNCTC My 331/88 after 14 days by microdilution method. Conditions: CNCTC My 331/88, 336 h. In outline:
as §1

The structures appear in SMILES notation. Converted amounts (≈) assume the structure as drawn.

The MIC is the smallest concentration in the dilution series that meets the test's criterion for growth inhibition. A higher MIC goes with weaker potency.

In the case of `Cc1ccc(-n2c(=S)oc3ccc(Br)cc3c2=S)cc1`, the MIC with Mycobacterium kansasii [1] amounted to 4 µM (≈ 1.46 µg/mL); in the assay on Mycobacterium kansasii [2] it was 4 µM (≈ 1.46 µg/mL); against Mycobacterium avium [3], 30 µM (≈ 10.9 µg/mL); in assay [4], 1 µM (≈ 0.364 µg/mL); in the assay with Mycobacterium avium [5], 15 µM (≈ 5.46 µg/mL); in the assay with Mycobacterium kansasii [6] it was 4 µM (≈ 1.46 µg/mL). The MIC was 4 µM (≈ 1.46 µg/mL) against Mycobacterium kansasii [7] and 0.5 µM (≈ 0.182 µg/mL) in assay [8].
Consider `CC(C)(C)c1ccc(-n2c(=S)oc3cc(Cl)ccc3c2=S)cc1`, for which the MIC was found to be 2 µM (≈ 0.724 µg/mL) with Mycobacterium kansasii [1]; 4 µM (≈ 1.45 µg/mL) against Mycobacterium kansasii [2]; 4 µM (≈ 1.45 µg/mL) in the assay on Mycobacterium avium [3]; 0.5 µM (≈ 0.181 µg/mL) in assay [4]; 2 µM (≈ 0.724 µg/mL) with Mycobacterium avium [5]; 4 µM (≈ 1.45 µg/mL) with Mycobacterium kansasii [6]. Also, the figures for the MIC (in the assay on Mycobacterium kansasii [7]; in assay [8]) were 2 µM (≈ 0.724 µg/mL) and 0.5 µM (≈ 0.181 µg/mL), respectively.
Regarding `CCCCc1ccc(-n2c(=S)oc3ccc(Cl)cc3c2=S)cc1`, the MIC with Mycobacterium kansasii [1] amounted to 8 µM (≈ 2.9 µg/mL); against Mycobacterium kansasii [2], 8 µM (≈ 2.9 µg/mL); against Mycobacterium avium [3] it was 16 µM (≈ 5.79 µg/mL); in assay [4], 4 µM (≈ 1.45 µg/mL); against Mycobacterium avium [5], 8 µM (≈ 2.9 µg/mL); in the assay with Mycobacterium kansasii [6], 8 µM (≈ 2.9 µg/mL). For the same compound, the MIC came out at 8 µM (≈ 2.9 µg/mL) against Mycobacterium kansasii [7] and 2 µM (≈ 0.724 µg/mL) in assay [8].
Take `CCC(C)c1ccc(-n2c(=S)oc3cc(C)ccc3c2=S)cc1` (centres undefined): the MIC was determined as 2 µM (≈ 0.683 µg/mL) in the assay on Mycobacterium kansasii [1]; 1 µM (≈ 0.342 µg/mL) in the assay on Mycobacterium kansasii [2]; 0.5 µM (≈ 0.171 µg/mL) against Mycobacterium avium [3]; 0.5 µM (≈ 0.171 µg/mL) in assay [4]; 0.25 µM (≈ 0.0854 µg/mL) in the assay with Mycobacterium avium [5]; 2 µM (≈ 0.683 µg/mL) against Mycobacterium kansasii [6]. Moreover, the MIC is 0.5 µM (≈ 0.171 µg/mL) in the assay on Mycobacterium kansasii [7] and 0.25 µM (≈ 0.0854 µg/mL) in assay [8].
Turning to `CC(C)(C)c1ccc(-n2c(=O)oc3ccc(F)cc3c2=O)cc1`, the MIC (in the assay on Mycobacterium kansasii [1]; with Mycobacterium kansasii [2]; in the assay on Mycobacterium avium [3]; in assay [4]; against Mycobacterium avium [5]; against Mycobacterium kansasii [6]) was 16 µM (≈ 5.01 µg/mL) throughout. For the same compound, the MIC is 8 µM (≈ 2.51 µg/mL) with Mycobacterium kansasii [7] and 16 µM (≈ 5.01 µg/mL) in assay [8].
Take `CCc1ccc(-n2c(=O)oc3cc(Cl)ccc3c2=O)cc1`: the MIC against Mycobacterium kansasii [1] is 16 µM (≈ 4.83 µg/mL); in the assay on Mycobacterium kansasii [2], 16 µM (≈ 4.83 µg/mL); against Mycobacterium avium [3], 16 µM (≈ 4.83 µg/mL); in assay [4] it was 8 µM (≈ 2.41 µg/mL); against Mycobacterium avium [5] it was 8 µM (≈ 2.41 µg/mL); against Mycobacterium kansasii [6], 16 µM (≈ 4.83 µg/mL). Also, the MIC against Mycobacterium kansasii [7] is 16 µM (≈ 4.83 µg/mL); in assay [8] it was 8 µM (≈ 2.41 µg/mL).
With `CCC(C)c1ccc(-n2c(=O)oc3ccc(Br)cc3c2=O)cc1` (centres undefined), the MIC worked out at 8 µM (≈ 2.99 µg/mL) with Mycobacterium kansasii [1]; 16 µM (≈ 5.99 µg/mL) with Mycobacterium kansasii [2]; 32 µM (≈ 12 µg/mL) against Mycobacterium avium [3]; 8 µM (≈ 2.99 µg/mL) in assay [4]; 16 µM (≈ 5.99 µg/mL) against Mycobacterium avium [5]; 8 µM (≈ 2.99 µg/mL) against Mycobacterium kansasii [6]. The MIC against Mycobacterium kansasii [7] stood at 8 µM (≈ 2.99 µg/mL); in assay [8], 4 µM (≈ 1.5 µg/mL).
Take `CCCCc1ccc(-n2c(=O)oc3ccc(Cl)cc3c2=S)cc1`: the MIC in the assay on Mycobacterium kansasii [1] came to 8 µM (≈ 2.77 µg/mL); against Mycobacterium kansasii [2], 4 µM (≈ 1.38 µg/mL); in the assay on Mycobacterium avium [3] it was 16 µM (≈ 5.53 µg/mL); in assay [4], 2 µM (≈ 0.692 µg/mL); with Mycobacterium avium [5], 8 µM (≈ 2.77 µg/mL); in the assay on Mycobacterium kansasii [6] it was 16 µM (≈ 5.53 µg/mL). Further, the figures for the minimum inhibitory concentration (MIC) (in the assay with Mycobacterium kansasii [7]; in assay [8]) were 4 µM (≈ 1.38 µg/mL) and 1 µM (≈ 0.346 µg/mL), respectively.
For the compound `CC(C)(C)c1ccc(-n2c(=O)oc3ccc(Cl)cc3c2=O)cc1`, the MIC was determined as 8 µM (≈ 2.64 µg/mL) against Mycobacterium kansasii [1]; 8 µM (≈ 2.64 µg/mL) in the assay with Mycobacterium kansasii [2]; 32 µM (≈ 10.6 µg/mL) in the assay on Mycobacterium avium [3]; 16 µM (≈ 5.28 µg/mL) in assay [4]; 16 µM (≈ 5.28 µg/mL) in the assay on Mycobacterium avium [5]; 16 µM (≈ 5.28 µg/mL) against Mycobacterium kansasii [6]. Also, the MIC (against Mycobacterium kansasii [7]; in assay [8]) was 8 µM (≈ 2.64 µg/mL) each time.
For `CC(C)(C)c1ccc(-n2c(=O)oc3ccc(F)cc3c2=S)cc1`, the MIC in the assay with Mycobacterium kansasii [1] amounted to 4 µM (≈ 1.32 µg/mL); in the assay on Mycobacterium kansasii [2], 8 µM (≈ 2.64 µg/mL); in the assay with Mycobacterium avium [3] it was 1 µM (≈ 0.329 µg/mL); in assay [4], 0.5 µM (≈ 0.165 µg/mL); with Mycobacterium avium [5], 0.5 µM (≈ 0.165 µg/mL); in the assay on Mycobacterium kansasii [6], 8 µM (≈ 2.64 µg/mL). Further, the figures for the MIC (with Mycobacterium kansasii [7]; in assay [8]) were 8 µM (≈ 2.64 µg/mL) and 0.25 µM (≈ 0.0823 µg/mL), respectively.
As to `CCc1ccc(-n2c(=S)oc3ccc(Br)cc3c2=S)cc1`, the MIC was determined as 8 µM (≈ 3.03 µg/mL) in the assay on Mycobacterium kansasii [1]; 8 µM (≈ 3.03 µg/mL) with Mycobacterium kansasii [2]; 62.5 µM (≈ 23.6 µg/mL) against Mycobacterium avium [3]; 2 µM (≈ 0.757 µg/mL) in assay [4]; 62.5 µM (≈ 23.6 µg/mL) in the assay on Mycobacterium avium [5]; 16 µM (≈ 6.05 µg/mL) in the assay on Mycobacterium kansasii [6]. Also, the results for the minimal inhibitory concentration (MIC) (against Mycobacterium kansasii [7]; in assay [8]) were 4 µM (≈ 1.51 µg/mL) and 1 µM (≈ 0.378 µg/mL), respectively.
As to `CCc1ccc(-n2c(=O)oc3ccc(Cl)cc3c2=O)cc1`, the MIC against Mycobacterium kansasii [1] worked out at 16 µM (≈ 4.83 µg/mL); with Mycobacterium kansasii [2] it was 16 µM (≈ 4.83 µg/mL); against Mycobacterium avium [3], 32 µM (≈ 9.66 µg/mL); in assay [4], 16 µM (≈ 4.83 µg/mL); in the assay on Mycobacterium avium [5] it was 16 µM (≈ 4.83 µg/mL); in the assay with Mycobacterium kansasii [6], 16 µM (≈ 4.83 µg/mL). For the same compound, the figures for the MIC (against Mycobacterium kansasii [7]; in assay [8]) were 16 µM (≈ 4.83 µg/mL) and 8 µM (≈ 2.41 µg/mL), respectively.
`CCC(C)c1ccc(-n2c(=S)oc3cc(Cl)ccc3c2=S)cc1` (centres undefined): the MIC stood at 4 µM (≈ 1.45 µg/mL) against Mycobacterium kansasii [1]; 2 µM (≈ 0.724 µg/mL) in the assay on Mycobacterium kansasii [2]; 8 µM (≈ 2.9 µg/mL) in the assay with Mycobacterium avium [3]; 1 µM (≈ 0.362 µg/mL) in assay [4]; 4 µM (≈ 1.45 µg/mL) in the assay on Mycobacterium avium [5]; 8 µM (≈ 2.9 µg/mL) with Mycobacterium kansasii [6]. The MIC (against Mycobacterium kansasii [7]; in assay [8]) was 1 µM (≈ 0.362 µg/mL) each time.
